Results as given in ChEMBL document CHEMBL1156597, “Structure-activity relationship of kahalalide F synthetic analogues” (J Med Chem, 2008).

Experiments:
LoVo [1] = experiment: Cytotoxicity against human doxorubicin resistant LoVo cells after 48 hrs by SRB assay; format: functional; details: for CC50: read-out: LC50 (the source's name)
Outline: (§1)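 Cells grown in RPMI 1640 with 10% FBS and penicillin/streptomycin at 37 °C and 5% CO₂, trypsinized, then seeded at 5 × 10³/well. After 18 h drug-free attachment, samples in DMSO/EtOH/PBS (0.5:0.5:99) were added for 48 h continuous exposure. Cells were fixed with cold TCA (1 h, 4 °C) and stained with SRB (10 min). Tris-solubilized stain read at 490 nm. Triplicate wells, mean ± SD; GI₅₀ derived.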

K562 = experiment: Cytotoxicity against human K562 cells after 48 hrs by SRB assay; format: functional; details: K562, 48 h; for CC50: read-out: LC50 (the source's name); outline: as §1
LoVo [2] = experiment: Cytotoxicity against human LoVo cells after 48 hrs by SRB assay; format: functional; details: for CC50: read-out: LC50 (the source's name)
LNCaP = experiment: Cytotoxicity against human LNcaP cells after 48 hrs by SRB assay; format: functional; details: for CC50: read-out: LC50 (the source's name); outline: as §1
[3] = Cytotoxicity against human IGROV-ET cells after 48 hrs by SRB assay; format: functional; details: for CC50: read-out: LC50 (the source's name); outline: as §1
HT-29 = experiment: Cytotoxicity against human HT29 cells after 48 hrs by SRB assay; format: functional, cell-based; details: Homo sapiens, HT-29, 48 h; for CC50: read-out: LC50 (the source's name); outline: as §1
PANC-1 = experiment: Cytotoxicity against human PANC1 cells after 48 hrs by SRB assay; format: functional; details: PANC-1, 48 h; for CC50: read-out: LC50 (the source's name); outline: as §1
SK-MEL-28 = experiment: Cytotoxicity against human SK-MEL-28 cells after 48 hrs by SRB assay; format: functional, cell-based; details: Homo sapiens, SK-MEL-28, 48 h; for GI50: read-out: GI50; for CC50: read-out: LC50 (the source's name); outline: as §1
HeLa = experiment: Cytotoxicity against human HeLa cells after 48 hrs by SRB assay; format: functional; details: for CC50: read-out: LC50 (the source's name); outline: as §1
[4] = Cytotoxicity against human HeLa-APL cells after 48 hrs by SRB assay; format: functional; outline: as §1
A549 = experiment: Cytotoxicity against human A549 cells after 48 hrs by SRB assay; format: functional, cell-based; details: Homo sapiens, A549, 48 h; for GI50: read-out: GI50; outline: as §1
[5] = Cytotoxicity against human IGROV cells after 48 hrs by SRB assay; format: functional; details: for CC50: read-out: LC50 (the source's name); outline: as §1
DU-145 = experiment: Cytotoxicity against human DU145 cells after 48 hrs by SRB assay; format: functional, cell-based; details: Homo sapiens, DU-145, 48 h; for GI50: read-out: GI50; for CC50: read-out: LC50 (the source's name); outline: as §1
SK-BR-3 = experiment: Cytotoxicity against human SKBR3 cells after 48 hrs by SRB assay; format: functional; details: SK-BR-3, 48 h; for GI50: read-out: GI50; for CC50: read-out: LC50 (the source's name); outline: as §1

SMILES | GI50 (LoVo [1]) | TGI (LoVo [1]) | CC50 (LoVo [1]) | CC50 (K562) | GI50 (LoVo [2]) | TGI (LoVo [2]) | CC50 (LoVo [2]) | CC50 (LNCaP) | CC50 [3] | CC50 (HT-29) | CC50 (PANC-1) | CC50 (SK-MEL-28) | CC50 (HeLa) | LC50 (concentration giving 50% net cell kill) [4] | LC50 (A549) | CC50 [5] | CC50 (DU-145) | TGI (SK-BR-3) | GI50 (SK-BR-3) | CC50 (SK-BR-3) | also measured
C/C=C1\NC(=O)[C@H](Cc2ccccc2)NC(=O)[C@@H](C(C)C)NC(=O)[C@@H]([C@H](C)CC)NC(=O)[C@H](NC(=O)[C@H](NC(=O)[C@H](CCCN)NC(=O)[C@H]2CCCN2C(=O)[C@H](NC(=O)[C@@H](NC(=O)[C@@H](NC(=O)[C@H](NC(=O)CC[C@H](C)CC)C(C)C)[C@@H](C)O)C(C)C)C(C)C)[C@H](C)CC)[C@H](C)OC(=O)[C@H](C(C)C)NC1=O | 690 nM | 1040 nM | 1660 nM | 1930 nM | 690 nM | 1180 nM | 1890 nM | 1130 nM | 614 nM | 668 nM | 1640 nM | 1160 nM | 971 nM | 1240 nM | 1360 nM | 551 nM | 1130 nM | 425 nM | 469 nM | 383 nM | GI50 (K562): 2180 nM; TGI (K562): 1930 nM; GI50 (LNCaP): 1470 nM; TGI (LNCaP): 1290 nM; GI50 [3]: 920 nM; GI50 ([3]; read-out: GI50): 1900 nM; TGI (SK-MEL-28): 1270 nM; GI50 (SK-MEL-28): 1370 nM; GI50 [4]: 1420 nM; TGI [4]: 1420 nM; TGI (A549): 1420 nM; GI50 (A549): 1480 nM; GI50 [5]: 776 nM; GI50 ([5]; read-out: GI50): 1520 nM; TGI (DU-145): 1270 nM; GI50 (DU-145): 1440 nM
C/C=C1\NC(=O)[C@H](Cc2ccccc2)NC(=O)[C@@H](C(C)C)NC(=O)[C@@H](C(C)C)NC(=O)[C@H](NC(=O)[C@H](NC(=O)[C@H](CCCN)NC(=O)[C@H]2CCCN2C(=O)[C@H](NC(=O)[C@@H](NC(=O)[C@@H](NC(=O)[C@H](NC(=O)CCCC(C)C)C(C)C)[C@@H](C)O)C(C)C)C(C)C)C(C)C)[C@H](C)OC(=O)[C@H](C(C)C)NC1=O | 1430 nM | 1670 nM | 1940 nM | 2500 nM | 2460 nM | 2460 nM | 2480 nM | 1160 nM | 719 nM | 3160 nM | 2190 nM | 1660 nM | 1120 nM | 1690 nM | 2000 nM | 762 nM | 1020 nM | 2310 nM | 2120 nM | 1450 nM | GI50 (LNCaP): 2340 nM; TGI (LNCaP): 1960 nM; GI50 (HT-29): 2500 nM; TGI (HT-29): 2810 nM; GI50 (PANC-1): 4710 nM; TGI (PANC-1): 3910 nM; TGI (SK-MEL-28): 1650 nM; GI50 (SK-MEL-28): 1640 nM; GI50 (HeLa): 1400 nM; TGI (HeLa): 1260 nM; GI50 [4]: 2730 nM; TGI [4]: 2790 nM; TGI (A549): 3790 nM; GI50 (A549): 2400 nM; TGI (DU-145): 1180 nM; GI50 (DU-145): 1360 nM
C/C=C1\NC(=O)[C@H](Cc2ccccc2)NC(=O)[C@@H](C(C)C)NC(=O)[C@@H]([C@H](C)CC)NC(=O)[C@H](NC(=O)[C@H](NC(=O)[C@H](CCCN)NC(=O)[C@H]2CCCN2C(=O)[C@H](NC(=O)[C@@H](NC(=O)[C@@H](NC(=O)[C@H](NC(=O)CCCCC(C)=O)C(C)C)[C@@H](C)O)C(C)C)C(C)C)[C@H](C)CC)[C@H](C)OC(=O)[C@H](C(C)C)NC1=O | 5050 nM | 7660 nM | 3710 nM | 1910 nM | 8590 nM | 8100 nM | 3900 nM | 1390 nM | 638 nM | 2350 nM | 2290 nM | 1840 nM | 1370 nM | 1440 nM | 1810 nM | 851 nM | 1670 nM | 6310 nM | 7270 nM | 1050 nM | –
